This note sets out measurements from ChEMBL document CHEMBL2396523, “The synthesis of isopropylidene mRNA cap analogs modified with phosphorothioate moiety and their evaluation as promoters of mRNA translation” (Bioorg Med Chem Lett, 2013).

For one series, the species on record is Oryctolagus cuniculus. In words: Translational activity in Flexi rabbit reticulocyte lysate assessed as luciferase mRNA activity after 60 mins relative to m7GpppG. It counts as functional. In outline: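 Luciferase mRNAs capped by in vitro transcription, added at several concentrations to rabbit reticulocyte lysate optimized for cap-dependent translation. Luminometry of luciferase activity 60 min after mRNA addition. Translation efficiency taken from slope of luciferase activity versus mRNA concentration, averaged over replicate experiments.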

Series [1] is described as follows: Translational activity in human immature DC assessed as total protein expression after 72 hrs by bioluminescence assay relative to m2 7,3'-OGpppG. It counts as functional. Summed up: (§1)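 Luciferase-coding mRNAs made by T7 RNA polymerase in vitro transcription with the respective cap, electroporated into human immature dendritic cells. Luciferase activity measured over 72 h after electroporation, duplicate measurements. Mathematical modeling of the time course gave translational efficiency, time of maximal protein expression and total protein expression.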

Another series is filed under the species Homo sapiens. In words: Translational activity in human immature DC assessed as luciferase mRNA activity after 72 hrs by bioluminescence assay relative to m2 7,3'-OGpppG. It counts as functional. In outline:
as §1

A short description of series [2]: Translational activity in human immature DC assessed as time point of maximal protein expression by bioluminescence assay. The series is classed as functional. Summed up: as §1
In series [3] the target is Eukaryotic translation initiation factor 4E (Mus musculus) (UniProt P63073). Description: Binding affinity to mouse eIF4E by fluorescence quenching assay. In outline: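 Murine eIF4E titrated with cap analog solution; intrinsic Trp fluorescence quenching recorded at 337 nm with excitation at 280 nm. Equilibrium association constant (KAS) of the cap analog–eIF4E complex derived from the titration curves.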

A short description of series [4]: Drug degradation in aqueous buffer at pH 2 after 4.5 hrs by RP HPLC analysis. The series is classed as physicochemical. Particulars: pH 2, 4.5 h. In outline:
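Isopropylidene removal done in aqueous buffer at pH 2, 37 °C, for 4.5 h. Reaction progress followed by RP HPLC.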

The structures appear in SMILES notation.

Eukaryotic translation initiation factor 4E (Mus musculus), sequence (P63073 whole entry): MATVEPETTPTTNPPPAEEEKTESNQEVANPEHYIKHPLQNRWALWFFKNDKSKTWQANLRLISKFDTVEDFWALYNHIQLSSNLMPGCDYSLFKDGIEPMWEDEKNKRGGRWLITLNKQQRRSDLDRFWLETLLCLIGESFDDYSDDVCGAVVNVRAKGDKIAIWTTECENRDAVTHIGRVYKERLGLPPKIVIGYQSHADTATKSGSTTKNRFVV

Take `C[n+]1cn([C@@H]2O[C@H](COP(=O)([O-])OP(=O)(S)OP(=O)(O)OC[C@H]3O[C@@H](n4cnc5c(=O)[nH]c(N)nc54)[C@H](O)[C@@H]3O)[C@@H]3OC(C)(C)O[C@H]32)c2nc(N)nc(O)c21` (mixture of isomers; 2b) [listing 1 of 2 here]: the Ratio in the series listed under Oryctolagus cuniculus amounted to 1.16; in series [1], 0.97; in the series filed under Homo sapiens, 1.08. Moreover, the TIME in series [2] was determined as 8.9 h. This compound displayed a Ka in series [3] of 9.2 µM⁻¹.
On to `C[n+]1cn([C@@H]2O[C@H](COP(=O)([O-])OP(=O)(S)OP(=O)(O)OC[C@H]3O[C@@H](n4cnc5c(=O)[nH]c(N)nc54)[C@H](O)[C@@H]3O)[C@@H]3OC(C)(C)O[C@H]32)c2nc(N)nc(O)c21` (mixture of isomers; 2b) [listing 2 of 2 here], for which the Stability entry in series [4] is listed as “Stable”.
With `C[n+]1cn([C@@H]2O[C@H](COP(=O)(O)OP(=O)([O-])OP(=O)(O)OC[C@H]3O[C@@H](n4cnc5c(=O)[nH]c(N)nc54)[C@H](O)[C@@H]3O)[C@@H]3OC(C)(C)O[C@H]32)c2nc(N)nc(O)c21`, the Ratio in the series filed under Oryctolagus cuniculus is 0.8. Also, the Ka in series [3] is 2.9 µM⁻¹.
On to `C[n+]1cn([C@@H]2O[C@H](COP(=O)([O-])OP(=O)(S)OP(=O)(O)OC[C@H]3O[C@@H](n4cnc5c(=O)[nH]c(N)nc54)[C@H](O)[C@@H]3O)[C@@H]3OC(C)(C)O[C@H]32)c2nc(N)nc(O)c21` (mixture of isomers; 2a), for which the figures for the Ratio (in the series listed under Oryctolagus cuniculus; in series [1]; in the series listed under Homo sapiens) were 1.33, 1.62 and 1.23, respectively. Also, the TIME in series [2] was 11.1 h. The Ka in series [3] was 5.6 µM⁻¹.
Turning to `CO[C@H]1[C@@H](O)[C@H](n2c[n+](C)c3c(O)nc(N)nc32)O[C@@H]1COP(=O)(O)OP(=O)([O-])OP(=O)(O)OC[C@H]1O[C@@H](n2cnc3c(=O)[nH]c(N)nc32)[C@H](O)[C@@H]1O`, the Ratio in the series listed under Oryctolagus cuniculus stood at 1.32. Also, the TIME in series [2] stood at 9.25 h. Moreover, the Ka in series [3] amounted to 10.2 µM⁻¹.
